Test results taken from ChEMBL document CHEMBL3580617, “Discovery of Benzimidazole CYP11B2 Inhibitors with in Vivo Activity in Rhesus Monkeys” (ACS Med Chem Lett, 2015).
pIC50: −log10 of the molar value. Active and inactive are the calls of the source. The calls are words filed in the database; no cut-off is given here.

How the values were obtained:
[1] = target: T1, Cytochrome P450 11B2, mitochondrial (Homo sapiens, UniProt P19099); assay: Inhibition of human CYP11B2 expressed in V79 cells incubated for 1 hr before 11-deoxycorticosterone substrate addition by HTRF-based assay; type: cell-based
T1 sequence (P19099 whole entry): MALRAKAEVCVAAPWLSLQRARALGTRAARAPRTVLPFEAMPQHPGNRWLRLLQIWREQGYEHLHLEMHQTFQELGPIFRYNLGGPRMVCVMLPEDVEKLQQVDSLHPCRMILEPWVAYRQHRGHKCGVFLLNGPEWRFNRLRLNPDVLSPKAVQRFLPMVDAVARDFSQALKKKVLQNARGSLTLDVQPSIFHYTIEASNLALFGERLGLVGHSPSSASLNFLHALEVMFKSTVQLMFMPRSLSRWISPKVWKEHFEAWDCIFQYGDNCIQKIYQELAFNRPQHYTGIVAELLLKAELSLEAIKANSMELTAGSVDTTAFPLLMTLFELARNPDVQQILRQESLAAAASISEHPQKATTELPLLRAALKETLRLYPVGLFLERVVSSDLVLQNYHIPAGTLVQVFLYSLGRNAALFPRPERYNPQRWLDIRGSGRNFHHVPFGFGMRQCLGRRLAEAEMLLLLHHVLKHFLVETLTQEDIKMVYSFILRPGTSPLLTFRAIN
In short: (§1)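 Human CYP11B2 and CYP11B1 inhibition was tested in cell-based assays. Selectivity was taken as the hCYP11B1 IC50 divided by the hCYP11B2 IC50.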

[2] = target: T2, Cytochrome P450 11B1, mitochondrial (Homo sapiens, UniProt P15538); assay: Inhibition of human CYP11B1 expressed in V79 cells incubated for 1 hr before 11-deoxycortisol substrate addition by HTRF-based assay; type: cell-based; in short: as §1
T2 sequence (P15538 whole entry): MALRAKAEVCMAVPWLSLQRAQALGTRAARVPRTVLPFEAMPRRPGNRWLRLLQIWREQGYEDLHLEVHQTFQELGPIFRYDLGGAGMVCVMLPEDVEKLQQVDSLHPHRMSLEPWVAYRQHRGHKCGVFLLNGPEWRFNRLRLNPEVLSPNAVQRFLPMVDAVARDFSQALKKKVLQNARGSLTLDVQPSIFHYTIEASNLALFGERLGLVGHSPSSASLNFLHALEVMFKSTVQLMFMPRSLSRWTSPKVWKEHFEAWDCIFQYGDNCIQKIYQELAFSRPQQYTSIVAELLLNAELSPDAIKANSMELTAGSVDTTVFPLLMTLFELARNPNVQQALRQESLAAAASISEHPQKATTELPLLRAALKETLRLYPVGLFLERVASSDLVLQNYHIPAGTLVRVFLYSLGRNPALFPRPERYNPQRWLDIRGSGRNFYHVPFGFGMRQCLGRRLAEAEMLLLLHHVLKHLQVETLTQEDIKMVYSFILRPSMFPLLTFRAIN

[3] = organism: Homo sapiens; assay: Selectivity index, ratio of IC50 for human CYP11B1 to IC50 for human CYP11B2; in short: as §1
[4] = Fraction unbound in rat plasma at […] incubated for 4 hrs by equilibrium dialysis and LC/MS method; type: ADME, cell-free
[5] = Intrinsic clearance in rat liver microsomes at […] incubated for 10 mins before NADPH addition by LC/MS method; type: ADME; settings: read-out: CLH
[6] = Oral bioavailability in Sprague-Dawley rat at 2 mg/kg by LC-MS/MS method; type: ADME, organism-based; settings: in vivo
In short: (§2)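 In the rat pharmacokinetic study, AUC was normalized for dose (μM·h·kg/mg), plasma clearance was expressed in mL/min/kg, and oral bioavailability was calculated.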

[7] = test system: Rattus norvegicus; assay: Dose normalized AUC in Sprague-Dawley rat at 2 mg/kg, po or 1 mg/kg, iv by LC-MS/MS method; type: ADME, organism-based; settings: in vivo; in short: as §2
[8] = Plasma clearance in Sprague-Dawley rat at 2 mg/kg, po or 1 mg/kg, iv by LC-MS/MS method; type: ADME, organism-based; in short: as §2
[9] = test system: V79; assay: Inhibition of rhesus monkey CYP11B2 expressed in V79 cells incubated for 1 hr before 11-deoxycorticosterone substrate addition by HTRF-based assay; type: cell-based; settings: Macaca mulatta
[10] = target: T3, Cytochrome P450 11B2, mitochondrial (Rattus norvegicus, UniProt P30099); assay: Inhibition of rat CYP11B2 expressed in V79 cells incubated for 1 hr before 11-deoxycorticosterone substrate addition by HTRF-based assay; type: cell-based; settings: v79, 1 h
T3 sequence (P30099 whole entry): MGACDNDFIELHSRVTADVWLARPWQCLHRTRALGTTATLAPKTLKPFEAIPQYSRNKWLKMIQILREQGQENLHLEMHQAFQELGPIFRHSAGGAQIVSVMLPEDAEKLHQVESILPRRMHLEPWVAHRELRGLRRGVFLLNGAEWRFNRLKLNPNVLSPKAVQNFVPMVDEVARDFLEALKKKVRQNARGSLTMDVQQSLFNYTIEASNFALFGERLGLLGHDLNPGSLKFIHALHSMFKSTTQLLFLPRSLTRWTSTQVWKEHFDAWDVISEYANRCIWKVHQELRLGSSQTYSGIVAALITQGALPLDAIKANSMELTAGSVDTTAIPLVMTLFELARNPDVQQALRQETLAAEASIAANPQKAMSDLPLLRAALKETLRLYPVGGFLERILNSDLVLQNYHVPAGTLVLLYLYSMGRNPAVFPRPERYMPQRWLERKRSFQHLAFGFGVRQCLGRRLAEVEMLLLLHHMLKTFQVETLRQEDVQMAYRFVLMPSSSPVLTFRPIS

Compound | pIC50 [1] | pIC50 [2] | Ratio IC50 [3] | other results
CS(=O)(=O)c1ccc2c(c1)nc(-c1cccnc1)n2C1CC1 | < 6.00 | < 5.00 | – | –
Fc1cccc2c1nc(-c1cccnc1)n2C1CC1 | 6.66 | < 5.08 | > 38 | –
Fc1ccc2nc(-c3cccnc3)[nH]c2c1 | < 5.00 | 5.70 | < 1 | –
N#Cc1ccc2c(c1)nc(-c1cccnc1)n2C1CC1 | 5.75 | < 5.00 | > 6 | –
Fc1ccc2c(c1)nc(-c1cccnc1)n2C1CC1 | – | – | 142 | –
FC(F)(F)c1ccc2nc(-c3cccnc3)n(C3CC3)c2c1 | 6.60 | 5.74 | 7 | –
Fc1cccc2nc(-c3cccnc3)n(C3CC3)c12 | 6.97 | < 5.00 | > 93 | –
Fc1ccc2nc(-c3cccnc3)n(Cc3ccccc3)c2c1 | 6.22 | < 5.08 | > 14 | –
COc1ccc2c(c1)nc(-c1cccnc1)n2C1CC1 | < 6.00 | < 5.00 | – | –
CC(C)n1c(-c2cccnc2)nc2ccc(F)cc21 | 6.86 | 5.41 | 28 | –
Fc1ccc2nc(-c3cccnc3)n(CC(F)(F)F)c2c1 | 6.25 | < 5.08 | > 15 | –
Fc1ccc2nc(-c3cccnc3)n(C3CCC3)c2c1 | < 5.30 | < 5.00 | – | –
CC(C)(C)n1c(-c2cccnc2)nc2ccc(F)cc21 | < 5.30 | < 5.00 | – | –
FC(F)(F)c1ccc2c(c1)nc(-c1cccnc1)n2C1CC1 [MSD-CYP11B2-Negative-control] | < 5.00 | < 5.00 | – | –

Second part, led by results:

pIC50 [1] | pIC50 [2] | Ratio IC50 [3] | Compound | other results
7.62 | 5.70 | 83 | COc1ccc2nc(-c3cccnc3)n(C3CC3)c2c1 | –
8.92 | – | 309 | N#Cc1ccc2nc(-c3cccnc3)n(C3CC3)c2c1 | –
8.66 | 6.32 | 215 | Clc1ccc2nc(-c3cccnc3)n(C3CC3)c2c1 | –
9.22 | 6.93 | 195 | N#Cc1cc2c(cc1F)nc(-c1cccnc1)n2C1CC1 | –
7.99 | 6.14 | 71 | Cc1ccncc1-c1nc2cc(F)c(F)cc2n1C1CC1 | –
9.40 | 6.60 | 606 | COc1cncc(-c2nc3cc(F)c(F)cc3n2C2CC2)c1 | –
7.92 | 6.17 | 56 | Cn1c(-c2cccnc2)nc2ccc(F)cc21 | fraction unbound at 4 h [4]: 0.25; CLint scaled [5]: 30 mL/min/kg; bioavailability [6]: 37%; AUC/dose [7]: 0.56 µM·kg·h/mg; clearance [8]: 59 mL/min/kg
8.09 | 6.10 | 98 | Fc1cc2nc(-c3cnccc3C(F)(F)F)n(C3CC3)c2cc1F | –
8.40 | 6.40 | 100 | Fc1ccc2nc(-c3cccnc3)n(C3CC3)c2c1 | fraction unbound at 4 h [4]: 0.15; CLint scaled [5]: 28 mL/min/kg; bioavailability [6]: 77%; AUC/dose [7]: 1.82 µM·kg·h/mg; clearance [8]: 28 mL/min/kg
8.68 | 6.43 | 176 | Fc1cc2nc(-c3cccnc3)n(C3CC3)c2cc1F | fraction unbound at 4 h [4]: 0.15; CLint scaled [5]: < 20 mL/min/kg; bioavailability [6]: 92%; AUC/dose [7]: 1.32 µM·kg·h/mg; clearance [8]: 43 mL/min/kg; inhibition [9]: Active; inhibition (INH) [10]: Not Active
9.22 | 6.36 | 709 | COc1c(C)cncc1-c1nc2cc(F)c(F)cc2n1C1CC1 | –
7.31 | < 5.08 | > 170 | c1cncc(-c2nc3ccccc3n2C2CC2)c1 | –
9.10 | 6.60 | 296 | Fc1cncc(-c2nc3cc(F)c(Cl)cc3n2C2CC2)c1 | –
9.40 | 6.48 | 835 | Fc1cc2nc(-c3cccnc3)n(C3CC3)c2cc1Cl | –
9.70 | 7.75 | 74 | Cc1cncc(-c2nc3cc(F)c(F)cc3n2C2CC2)c1C | –
7.65 | 5.81 | 70 | N#Cc1cncc(-c2nc3cc(F)c(F)cc3n2C2CC2)c1 | –
9.00 | 6.65 | 225 | N#Cc1cc2c(cc1F)nc(-c1cncc(F)c1)n2C1CC1 | –
7.46 | 5.68 | 60 | CCn1c(-c2cccnc2)nc2ccc(F)cc21 | –
7.80 | 5.54 | 179 | CC1(n2c(-c3cccnc3)nc3ccc(F)cc32)CC1 | fraction unbound at 4 h [4]: 0.19; CLint scaled [5]: 82 mL/min/kg; bioavailability [6]: 32%; AUC/dose [7]: 0.2 µM·kg·h/mg; clearance [8]: 131 mL/min/kg
